Assay results taken from ChEMBL document CHEMBL1287769, “Investigating the activity of 2-substituted alkyl-6-(2,5-dioxopyrrolidin-1-yl)hexanoates as skin penetration enhancers” (Bioorg Med Chem, 2010).
pIC50: −log10 of the molar value.

How the values were obtained:
[1] = Lipophilicity, log K of the compound in methanol-water mixture by HPLC; format: physicochemical
Summary of the method: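 Isocratic RP-HPLC on end-capped C18 column, methanol as organic modifier in mobile phase at various amounts, 25 °C, detection 204 nm. Dead time from KI in methanol. Capacity factor k = (tR − tD)/tD; log k used as lipophilicity index.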

[2] = Potentiation of theophylline transdermal permeation in pig ear skin after 24 hrs by Franz diffusion cells method relative to untreated control; format: functional, Sus scrofa
Summary of the method: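 Thawed full-thickness porcine ear skin, epidermis up, in vertical Franz cell (0.635 cm2 donor area). Receptor: PBS pH 7.4, 37 °C, stirred; skin equilibrated 0.5 h. Donor: enhancer 20 mg in PG 0.5 mL plus theophylline 5 mg in water 0.5 mL, sonicated; controls without enhancer. Receptor sampled at 1, 2, 4, 8, 12, 24 h, theophylline by HPLC at 280 nm. Steady-state flux from linear region; ER = flux with/without enhancer; ≥3 determinations, ≥2 animals.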

[3] = system: SK-N-MC; assay: Antiproliferative activity against human SK-N-MC cells after 72 hrs by MTT assay; format: cell-based
Summary of the method: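 SK-N-MC cells (ATCC) grown in MEM with 10% FBS, pyruvate, non-essential amino acids, glutamine, antibiotics, fungizone at 37 °C, 5% CO2. Seeded 1.5 × 10^4 cells/well in medium with human diferric transferrin 1.25 µM ([Fe] = 2.5 µM), compounds 0–25 µM, 72 h. MTT added for 2 h, solubilized in SDS/isobutanol/HCl, read at 570 nm. IC50 = concentration reducing absorbance to 50% of untreated control; mean ± SD, n = 3.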

| Compound | log K [1] | pIC50 [3] | fold change (FC) [2] |
| --- | --- | --- | --- |
| CCOC(=O)C(CCCCN1C(=O)CCC1=O)N1CCCCC1=O (stereo unspecified) | -0.9565 |  |  |
| CCCCCCCOC(=O)C(CCCCN1C(=O)CCC1=O)N1CCCCC1=O (stereo unspecified) | -0.0685 | < 5.20 | 2.17 |
| CCCCCCCCCOC(=O)C(CCCCN1C(=O)CCC1=O)N1CCCCC1=O (stereo unspecified) | 0.2638 | < 5.20 | 1.81 |
| CCCCCCCCCCOC(=O)C(CCCCN1C(=O)CCC1=O)N1CCCCC1=O (stereo unspecified) | 0.4285 | < 5.20 | 1.63 |
| CCCCCCCCCCCCOC(=O)C(CCCCN1C(=O)CCC1=O)N1CCCCC1=O (stereo unspecified) | 0.7413 | < 5.20 | 1.75 |
| CCCCCCCCCCCOC(=O)C(CCCCN1C(=O)CCC1=O)N1CCOCC1 (stereo unspecified) | 0.7588 | < 5.20 | 1.61 |
| CCCCCCCC/C=C\CCCCCCCC(=O)O [OLEIC ACID] |  |  | 1.13 |

The next lines start with results.

| log K [1] | pIC50 [3] | Compound | fold change (FC) [2] |
| --- | --- | --- | --- |
| 0.9221 | < 5.20 | CCCCCCCCCCCCOC(=O)C(CCCCN1C(=O)CCC1=O)N1CCOCC1 (stereo unspecified) | 1.92 |
| -0.7951 |  | CCOC(=O)C(CCCCN1C(=O)CCC1=O)N1CCOCC1 (stereo unspecified) |  |
| -0.2356 | < 5.20 | CCCCCCOC(=O)C(CCCCN1C(=O)CCC1=O)N1CCCCC1=O (stereo unspecified) | 2.33 |
| 0.0973 | < 5.20 | CCCCCCCCOC(=O)C(CCCCN1C(=O)CCC1=O)N1CCCCC1=O (stereo unspecified) | 1.88 |
| 0.5894 | < 5.20 | CCCCCCCCCCCOC(=O)C(CCCCN1C(=O)CCC1=O)N1CCCCC1=O (stereo unspecified) | 2.36 |
| -0.0736 | < 5.20 | CCCCCCOC(=O)C(CCCCN1C(=O)CCC1=O)N1CCOCC1 (stereo unspecified) | 2.11 |
| 0.0934 | < 5.20 | CCCCCCCOC(=O)C(CCCCN1C(=O)CCC1=O)N1CCOCC1 (stereo unspecified) | 1.26 |
| 0.2613 | < 5.20 | CCCCCCCCOC(=O)C(CCCCN1C(=O)CCC1=O)N1CCOCC1 (stereo unspecified) | 1.8 |
| 0.4177 | < 5.20 | CCCCCCCCCOC(=O)C(CCCCN1C(=O)CCC1=O)N1CCOCC1 (stereo unspecified) | 1.49 |
| 0.5834 | < 5.20 | CCCCCCCCCCOC(=O)C(CCCCN1C(=O)CCC1=O)N1CCOCC1 (stereo unspecified) | 1.71 |
|  | 4.77 | CC(=O)N(O)CCCCCNC(=O)CCC(=O)N(O)CCCCCNC(=O)CCC(=O)N(O)CCCCCN [DEFEROXAMINE] |  |
